Results from different studies.
Compare with care: the assays were run in different laboratories.
Target: Aurora kinase A (AURKA, Homo sapiens, UniProt O14965)
One construct used (O14965 1-403): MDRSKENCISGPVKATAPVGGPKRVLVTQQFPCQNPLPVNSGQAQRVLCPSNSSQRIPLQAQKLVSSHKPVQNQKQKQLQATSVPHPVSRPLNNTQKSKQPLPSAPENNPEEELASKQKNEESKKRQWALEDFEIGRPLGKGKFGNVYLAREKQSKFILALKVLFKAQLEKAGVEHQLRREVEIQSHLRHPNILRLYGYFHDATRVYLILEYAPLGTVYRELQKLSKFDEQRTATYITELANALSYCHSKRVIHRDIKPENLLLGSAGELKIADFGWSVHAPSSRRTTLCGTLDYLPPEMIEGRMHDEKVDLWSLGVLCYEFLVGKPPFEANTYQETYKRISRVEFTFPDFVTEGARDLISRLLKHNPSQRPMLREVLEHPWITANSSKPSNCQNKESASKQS

SMILES | test | setting | quantity | result
C=CC(=O)N1CCC[C@@H](n2nc(-c3ccc(Oc4ccccc4)cc3)c3c(N)ncnc32)C1 | enzyme activity, inhibitor | 1 µM | inhibition | 5%
COc1ccc2oc(-c3ccc4nc(N)oc4c3)c/c(=N\c3ccccc3NC(=O)CCN)c2c1 | binding | 1 µM | remaining binding | 98%
CCCCC(=O)Nc1ccc(-c2ccc3ncn(CCC)c(=O)c3c2)cn1 | binding, competition with immobilised ligand | 0.5 µM | remaining binding | 100%
C1=C/COCc2cc(ccc2OCCN2CCCC2)Nc2nccc(n2)-c2cccc(c2)COC/1 | binding | 0.1 µM | remaining binding | 81%
C[C@H]1CC[C@H](n2c3cnccc3c3cnc(Nc4ccc5c(n4)CCN(C(=O)CO)C5)nc32)CC1 | cell-free assay, competition with immobilised ligand | 1 µM | remaining binding | 100%
N#Cc1ccc(NC(=O)Nc2ccccc2)cc1 | cell-free assay, competition with immobilised ligand | 25 µM | remaining binding | 80%
CN1CCN(C(=O)c2ccc(NC(=O)Nc3ccc(N(C)c4ccnc(Nc5ccc(CS(C)(=O)=O)cc5)n4)cc3)cc2)CC1 | binding, competition with immobilised ligand | 1 µM | remaining binding | 0%
C=CC(=O)N1CCC([C@@H]2CCNc3c(C(N)=O)c(-c4ccc(Oc5ccccc5)cc4)nn32)CC1 | enzyme activity, inhibitor | 1 µM | inhibition | 1%
CC(=O)ON=C1C=CC(=C(C#N)c2ccccc2)C=C1 | enzyme activity, inhibitor, ADP detection | 20 µM | activity vs control | 66%
C#Cc1cc(-c2cc(Nc3nc(N[C@@H](C)c4ccc(F)cn4)ncc3Cl)n[nH]2)ccc1C=O | enzyme activity, inhibitor | 0.2 µM | inhibition | 82%
